Source: ChEMBL document CHEMBL3739299, “8-Hydroxyquinoline-based inhibitors of the Rce1 protease disrupt Ras membrane localization in human cells” (Bioorg Med Chem, 2016)
Active and inactive are the calls of the source. The calls are words filed in the database; no cut-off is given here.

What was measured:
[1] = target: T1, CAAX prenyl protease 1 homolog (Homo sapiens) (UniProt O75844); test: Inhibition of human FACE1-mediated CaaX protease activity at 10 uM measured every 30 to 60 seconds for 60 mins
T1 sequence (whole entry): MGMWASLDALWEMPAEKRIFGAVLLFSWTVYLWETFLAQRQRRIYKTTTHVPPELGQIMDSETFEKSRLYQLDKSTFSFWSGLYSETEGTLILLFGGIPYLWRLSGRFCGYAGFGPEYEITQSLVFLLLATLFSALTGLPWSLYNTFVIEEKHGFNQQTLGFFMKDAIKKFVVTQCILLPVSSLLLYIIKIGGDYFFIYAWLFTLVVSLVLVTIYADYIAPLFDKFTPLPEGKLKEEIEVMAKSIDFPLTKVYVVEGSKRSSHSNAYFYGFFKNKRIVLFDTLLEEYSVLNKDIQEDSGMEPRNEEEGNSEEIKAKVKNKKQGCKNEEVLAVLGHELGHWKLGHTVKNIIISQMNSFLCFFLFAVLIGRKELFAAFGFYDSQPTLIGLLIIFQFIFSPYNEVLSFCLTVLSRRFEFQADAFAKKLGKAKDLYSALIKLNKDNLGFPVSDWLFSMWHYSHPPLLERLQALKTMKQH
Method in brief: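 Human Ste24 overexpressed in yeast strain SM3614 (ste24 rce1 null); membranes 0.25 mg/mL final in 200 mM Tris pH 7.5, 200 mM NaCl, 1 mg/mL BSA. Pretreated 15 min at 30 °C with 10 μM compound in duplicate, then 20 μM ABZ-KSKTKC(farnesyl)VIQL substrate added. Fluorescence (ex 320/em 420) read every 30–60 s for 60 min at 30 °C. Initial velocities normalised via trypsin-digest maximum fluorescence and expressed as % of DMSO control. SD shown.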

[2] = tested on: Protein farnesyltransferase (Rattus norvegicus); test: Inhibition of protein farnesyltransferase (rat) at 50 uM measured every 40 seconds for 60 mins
[3] = target: T2, CAAX prenyl protease 2 (Homo sapiens) (UniProt Q9Y256); test: Inhibition of Rce1 in human HCT116 cells assessed as mislocalization of EGFP-K-Ras in plasma membrane at 25 uM after 20 hrs by fluorescence assay; conditions: HCT-116
T2 sequence (whole entry): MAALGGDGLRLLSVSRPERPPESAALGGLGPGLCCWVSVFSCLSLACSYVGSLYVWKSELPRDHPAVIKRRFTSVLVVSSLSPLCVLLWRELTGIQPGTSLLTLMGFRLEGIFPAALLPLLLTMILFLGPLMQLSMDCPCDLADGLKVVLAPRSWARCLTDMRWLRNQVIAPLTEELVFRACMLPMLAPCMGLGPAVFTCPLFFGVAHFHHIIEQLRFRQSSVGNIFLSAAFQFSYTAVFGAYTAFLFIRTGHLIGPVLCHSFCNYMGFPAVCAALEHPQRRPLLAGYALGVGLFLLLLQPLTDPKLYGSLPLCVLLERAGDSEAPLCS

CAAX prenyl protease 2 = target: T3, CAAX prenyl protease 2 (Homo sapiens, UniProt Q9Y256); test: Inhibition of human Rce1-mediated CaaX protease activity using ABZ-KSKTKC(farnesyl)QIIM and ABZ-KSKTKC(farnesyl)VIQI as substrate assessed as residual activity measured every 30 to 60 seconds for 60 mins
T3 sequence (Q9Y256 whole entry): T2 sequence (whole entry)
Method in brief: (§1)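 Membranes from yeast SM3614 (ste24 rce1 null) overexpressing human Rce1, 0.25 mg/mL final in 200 mM Tris pH 7.5, 200 mM NaCl, 1 mg/mL BSA. […] Reaction started with 20 μM ABZ-KSKTKC(farnesyl)QLIM. Fluorescence (ex 320/em 420) read every 30–60 s for 60 min at 30 °C. Initial velocities trypsin-normalised; activity given as % of DMSO control.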

[4] = Cytotoxicity against human HCT116 cells assessed as cell death at 25 uM after 20 hrs by celltiter blue assay (reference value: 0.4%); type: cell-based; conditions: hct-116, 20 h
Method in brief: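 HCT-116 cells grown in DMEM with 10% FBS and 1% NEAA at 37 °C, 5% CO2, seeded 7 × 10^3 per well, exposed 20 h to 25 μM compound (0.4% DMSO vehicle; untreated control). CellTiter-Blue added for 4 h, fluorescence read at 560/590 nm. Values relative to untreated cells, mean of three independent experiments with SEM.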

[5] = target: T2, CAAX prenyl protease 2 (Homo sapiens); test: Inhibition of human Rce1-mediated CaaX protease activity using […] and […] as substrate assessed as residual activity at 10 uM measured every 30 to 60 seconds for 60 mins; method in brief: as §1
[6] = target: T2, CAAX prenyl protease 2 (Homo sapiens); test: Effect on EGFP-H-Ras plasma membrane association in human HCT116 cells at 25 uM after 20 hrs by fluorescence assay; conditions: HCT-116
[7] = target: T2, CAAX prenyl protease 2 (Homo sapiens); test: Effect on EGFP-N-Ras plasma membrane association in human HCT116 cells at 25 uM after 20 hrs by fluorescence assay; conditions: HCT-116

Row | inhibition [1] | inhibition [2] | K-Ras plasma membrane association [3] | IC50 (CAAX prenyl protease 2) | Activity [5] | PM association [6] | PM association [7] | Compound | Cell death [4]
1 | inactive | inactive | 16% | 6.7 µM | 23% | – | – | O=C(O)c1ccc(NC(c2ccc(Br)cc2)c2ccc3cccnc3c2O)cc1 (stereo not drawn) | 25%
2 | inactive | inactive | – | 8.9 µM | 39% | 14% | 10% | Oc1c(C(Nc2ccccc2)c2ccccc2)ccc2cccnc12 (stereo not drawn) | < 10%
